{
  "source": "paper PMC11437091",
  "about": "(Scientific Reports, 2024)",
  "key": {"MDA-MB-231 cells": {"test_system": "MDA-MB-231 cells", "experiment": "flow cytometry binding of EDBp-Cy5 to cells", "assay_type": "cell-based", "settings": "1 µM, 37 °C, 60 min", "in_short": "(§1)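 Cells were grown in DMEM with 10% FBS at 37 °C and 5% CO2, then seeded at 1 × 10^6 cells/ml in 6-well plates. They were stained with 1 µM Cy5-labelled test compound, or a Cy5-labelled cyclic control peptide, for 60 min at 37 °C. Cells were washed three times with PBS and analysed by flow cytometry for Cy5 signal.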"}, "MCF7 cells": {"test_system": "MCF7 cells", "experiment": "flow cytometry binding of EDBp-Cy5 to cells", "assay_type": "cell-based", "settings": "1 µM, 37 °C, 60 min", "in_short": "as §1"}, "EMT6 cells": {"test_system": "EMT6 cells", "experiment": "flow cytometry binding of EDBp-Cy5 to cells", "assay_type": "cell-based", "settings": "1 µM, 37 °C, 60 min", "in_short": "as §1"}, "[1]": {"test_system": "EDB-FN in MDA-MB-231 cells", "experiment": "confocal immunofluorescence colocalization with EDB-FN", "assay_type": "cell-based", "settings": "confocal microscopy, 1 µM, 37 °C, 2 h", "in_short": "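MDA-MB-231 cells were seeded at 1 × 10^5 cells/ml in confocal dishes. They were incubated with 1 µM Cy5-labelled test compound for 2 h at 37 °C, washed six times with PBST, and fixed in 4% paraformaldehyde. Permeabilization used 0.25% Triton X-100 and blocking used 5% BSA for 30 min. Anti-EDB-FN mAb (1:1000) was applied overnight at 4 °C. Alexa Fluor 488 anti-rabbit (4 µg/mL) was applied 1 h at RT. Nuclei were stained with DAPI and imaged by confocal microscopy.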"}, "[2]": {"test_system": "subcutaneous MDA-MB-231-luc tumor", "experiment": "NIRF imaging, subcutaneous tumor model mice", "assay_type": "in vivo", "in_short": "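Female BALB/c-nude mice, 6 weeks old, received 1 × 10^6 MDA-MB-231-luc cells s.c. in PBS with 30% matrigel. The Cy5-labelled test compound (1 µmol) was injected i.v. via tail vein. IVIS whole-body imaging at 48 h used excitation 640 nm and emission 680 nm. Luminescence was read from 10 min after i.p. luciferin 150 mg/kg. Organs and tumour were imaged ex vivo after euthanasia, with semiquantitative fluorescence intensity, n = 3.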"}},
  "data": [
    {"substance": "AVRTSAD-PEG4-K-Cy5 [EDBp-Cy5]", "values": [
      {"measurement": "cell binding ability", "setting": "MDA-MB-231 cells", "result": "high"},
      {"measurement": "cell binding ability", "setting": "MCF7 cells", "result": "moderate"},
      {"measurement": "cell binding ability", "setting": "EMT6 cells", "result": "moderate"},
      {"measurement": "colocalization with EDB-FN", "setting": "[1]", "result": "colocalized with EDB-FN"},
      {"measurement": "enrichment in subcutaneous tumor (NIRF imaging)", "setting": "[2]; 48 h after i.v. injection of 1 µmol, whole-body imaging", "result": "significantly enriched"},
      {"measurement": "ex vivo distribution in main organs and tumor (NIRF)", "setting": "[2]; 48 h after injection, organs collected, n = 3", "result": "observed mainly in the kidney and subcutaneous tumor"}
    ]}
  ]
}
